Rows were chosen to be rich in hits. Some 3.9% of all compounds tested hit in one or more screens of this group.
M1 antag: human CHRM1 antagonism; inhibition, % at 3 µM; P11229; 1.3% of 360,000 active; CHO-K1 hM1, Fluo-8 calcium fluorescence, ACh EC80 antagonist;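 active = percent inhibition above its own plate's cutoff, namely the mean of that plate's compound wells plus 3 SD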;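 note: peak over basal fluorescence ratio during 140 s after agonist addition; 0% = ACh EC80 plus DMSO and 100% = DMSO alone without agonist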
TAAR1 ag: agonists of human TAAR1 | Q96RJ0 | 0.99% of 360,000 active | activation, % at 3 µM | CHO RD-HGA16 TAAR1, Fluo-8 calcium fluorescence; vehicle wells 0%, saturating PEA agonist 100% | AID 624467;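 active = activation above the mean activation of all test compounds in the run plus 3 SD, cut at about 38% in these data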
Target sequence (Q96RJ0 whole entry, looked up): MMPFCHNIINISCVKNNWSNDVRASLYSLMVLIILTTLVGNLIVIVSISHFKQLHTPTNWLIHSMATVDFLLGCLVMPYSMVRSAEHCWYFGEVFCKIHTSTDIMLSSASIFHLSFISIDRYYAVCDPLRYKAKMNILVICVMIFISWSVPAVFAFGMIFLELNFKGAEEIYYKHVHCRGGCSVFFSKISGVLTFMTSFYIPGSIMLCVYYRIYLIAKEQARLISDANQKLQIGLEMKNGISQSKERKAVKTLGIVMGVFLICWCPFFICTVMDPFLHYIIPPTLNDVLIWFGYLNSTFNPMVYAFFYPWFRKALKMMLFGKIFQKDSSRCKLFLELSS
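Test system: RD-HGA16 (CHO) cells co-expressing Gα16 and hTAAR1; dosing: one-point dosing at 3 µM (nominal); timing: 17-24 h seeding, 75 min 37 °C dye, 30 min RT; signal: kinetic Fluo-8 calcium fluorescence; read-out basis: % activation relative to PEA EC100 response; controls: DMSO and PEA EC100; replicates: n 1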
M1 ag: activates human CHRM1 receptor. P11229. CHO-K1 hM1, Fluo-8 calcium fluorescence, agonist mode; 0% DMSO, 100% acetylcholine EC100. activation, % at 3 µM. 0.33% of 360,000 active;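 active = activation above the run's mean compound activation plus 3 SD, cut at about 16% in these data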;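 note: peak over basal fluorescence ratio within a 140 s kinetic read after compound addition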
TAAR1 antag: antagonists of human TAAR1; Q96RJ0; CHO RD-HGA16 TAAR1, Fluo-8 calcium fluorescence, antagonist; inhibition, % at 3 µM; AID 624466; 1.5% of 360,000 active;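 active = inhibition above a per-plate cutoff, the mean inhibition of test compounds on that plate plus 3 SD, cut at about 49% in these data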;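 note: 0% = DMSO plus EC80 beta-PEA response and 100% = DMSO alone without agonist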
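Assay system: RD-HGA16 CHO cells with stable hTAAR1 and Gα16 / Reagent: EC80 β-phenethylamine stimulus / Doses: 3 µM, single point / Timing: dye loading 75 min at 37 °C, then 30 min room temperature / Measured by: Fluo-8 intracellular calcium dye fluorescence, real-time kinetic reads / Controls: vehicle wells and EC80 agonist wells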
m5-HT2A agonist: agonists of mouse serotonin 5-HT2A receptor (HTR2A) | CHO-K1 mHTR2A beta-arrestin complementation, luminescence; percent of 30 µM serotonin response | 0.66% of 360,000 active | P35363 | activation, % at 7.6 µM;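 active = activation above a run cutoff, the mean activation of all tested compounds plus 3 SD, cut at about 14% in these data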;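 note: 0% = plate median of compound wells and 100% = 30 µM serotonin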
M1 PAM: positive allosteric modulators of human M1 muscarinic receptor; P11229; CHO-K1 hM1, Fluo-8 calcium fluorescence, ACh EC20; 0% = ACh EC20, 100% = maximal ACh; activation, % at 3 µM; 0.088% of 360,000 active; AID 588819; in the data active = activation above about 19%, passing the limit was not always enough
* marks the source's active call; other numbers are inactive results; · = not tested or not shown; ! = a repeat was not active.

SMILES	M1 antag	TAAR1 ag	M1 ag	TAAR1 antag	m5-HT2A agonist	M1 PAM
CC1(C(=O)Nc2ccccc2F)CCN1C(=O)Cc1ccc(-c2ccccc2)cc1 (stereo unspecified)	8.9	7.4	2.0	-12.8	-6.3	-7.6
CC12CCC(=O)N1C(C(=O)NNC(=O)COc1ccc(Br)cc1)CS2 (stereo unspecified)	33.0*	-0.2	-1.7	-22.9	1.3	-10.8
COc1ccccc1N1CCN(C(=O)c2cc3ccccc3[nH]2)CC1	5.2	8.5	-0.7	53.3*	-0.3	-1.2
CCOC(=O)C1(Cc2cccc(Cl)c2)CCCN(C(=O)c2ccnn2C)C1 (stereo unspecified)	9.9	0.8	-1.6	-6.3	3.7	-3.2
COc1ccc(NC(=S)N(CCCN2CCCC2)Cc2ccco2)cc1	36.1*	0.1	-7.7	3.7	-7.6	-19.9
COc1ccccc1C(CNC(=O)c1ccc(NS(=O)(=O)c2ccc(F)c(C)c2)cc1)N(C)C (stereo unspecified)	20.6	-1.1	27.8*	-21.0	-3.6	-8.8
CCN(C(=O)c1ccc(Cl)cc1[N+](=O)[O-])c1ccccc1C	-3.4	7.2	-12.8	4.8	-0.1	-4.6
c1ccc(Nc2nc3ccccc3n3nnnc23)cc1	-5.8	4.8	-3.6	-23.4	6.6	-0.4
CSc1ccc(CN2CCN(C(C)C)C(CCO)C2)cc1 (stereo unspecified)	16.8	2.0	-9.2	3.8	-2.7	-10.3
COc1cc(/C=C2\SC(=S)N(C(C(=O)O)c3ccccc3)C2=O)ccc1O (stereo unspecified)	5.7	34.1	17.3*	5.2	-4.9	-8.7
O=C(Nc1ccccc1Cl)c1ccc(C(=O)Nc2ccccc2Cl)cc1	-0.6	3.6	-2.0	-5.7	4.5	5.3
CCCOc1ccc(-c2c(C(=O)N/N=C/c3ccccc3)nnn2-c2nonc2N)cc1	1.2	0.3	-4.1	-45.7	-5.2	-0.9
COC(=O)C1CCN(C(=O)CN(C)Cc2ccc(C(C)(C)C)cc2)CC1	33.9*	6.1	-10.9	-4.1	-7.1	-25.3
COc1ccc(CCNC(=O)CSc2nc3sc(C(=O)O)c(C)c3c(=O)[nH]2)cc1OC	-3.4	0.3	-2.0	-10.4	2.0	6.0
CC1CCN(CCCCOc2ccc(Cl)cc2)CC1	30.2	·	-8.9	·	-11.1	-20.3
CCn1ncc(CN2CCCC(C(=O)c3cccc(OC(C)C)c3)C2)c1C (stereo unspecified)	98.1*	2.5	-8.9	-0.7	-0.6	-26.5
Cc1ccc(S(=O)(=O)N2CCN(C(=O)COC(=O)CSc3ccc(C)c(C)c3)CC2)c(C)c1	1.6	2.4	-0.5	-5.7	0.7	0.9
Cc1ccn2c(=S)[nH]nc2c1	-7.4	1.1	-3.7	-5.7	1.9	4.6
Nc1ccc(C(=O)NCCCSc2ccccc2)cc1[N+](=O)[O-]	-4.5	1.8	1.5	20.4	-4.7	2.3
O=C(CCCOC(=O)c1ccc(O)cc1O)c1ccc(Br)cc1	19.2*	1.0	0.4	30.0	0.1	-12.3
Cc1ccc2[nH]c3c(N4CCN(Cc5ccc6c(c5)OCO6)CC4)ncnc3c2c1	·	5.7	·	5.4	·	·
COc1ccccc1N1CCN(C(=O)CCCN2C(=O)c3cccc4cccc(c34)C2=O)CC1	12.0	16.3	-3.3	50.1*	-0.6	-6.2
OC(COc1ccccc1)CN1CCCCC1 (stereo unspecified)	-12.9	1.9	-3.6	-1.0	-4.7	3.1
COc1ccccc1C1CCN(Cc2ccccc2)CC1	-0.1	5.6	-9.2	-18.8	-7.9	-5.9
NC(=O)CC(NC(=O)Cc1ccc(Cl)cc1)c1ccc(NC2CCN(Cc3ccccc3)CC2)c([N+](=O)[O-])c1 (stereo unspecified)	26.7	11.2	-11.0	-3.7	-3.2	-26.8
CC(NCCCOc1cccc2ccccc12)c1ccccc1 (stereo unspecified)	-6.0	44.9*	3.0	36.1	-4.9	8.7
CCOc1ccccc1N1CCN(CC(O)COC2CCCc3ccccc32)CC1 (stereo unspecified)	47.5*	3.5	-10.8	-4.1	-13.3	-31.1
CC(C)(C)N(CC#CCC(O)(c1ccccc1)c1ccccc1)CCO	12.7	1.4	-7.6	-24.3	-6.2	-14.5
Nc1nonc1-n1nnc(C(=O)N/N=C/c2cccc(F)c2)c1-c1ccc2c(c1)OCO2	9.8	44.1*	1.2	44.6	1.1	-6.8
